Data: paper PMC9494814 (Cell, 2022)
Read-outs that look alike come from different tables or passages of the source.

Legend:
αIIbβ3 headpiece [1] = biological target: T1, αIIbβ3 headpiece (Homo sapiens, UniProt P05106+P08514); assay: Size-exclusion chromatography; type: biochemical; conditions: 10 μM drug; for effect on αIIbβ3 headpiece conformation in gel filtration: Mg2+ and Mn2+ buffers
How it was run: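 Superdex 200 column equilibrated with 10 µM test compound in HEPES-buffered saline containing either 1 mM Mg2+/1 mM Ca2+ or 2 mM Mn2+/0.2 mM Ca2+. αIIbβ3 headpiece (30 µg) pre-incubated 30 min at RT with 60 µM compound in matching buffer, then chromatographed. Hydrodynamic radius taken from elution. Two runs, or one, per compound; controls ≥3.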

αIIbβ3 headpiece [2] = biological target: T1, αIIbβ3 headpiece; conditions: for conformational state of headpiece molecules in the crystal lattice: state 1 closed, state 8 open
How it was run: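 Closed αIIbβ3 headpiece–10E5 Fab crystals stabilised in 15% PEG 8000, 0.2 M ammonium sulfate, 0.1 M Tris-HCl pH 8.9, with glycerol raised in 5% steps to 15%. Compound (0.1-1 mM) added in the final 20% glycerol cryo step, with 1 mM MgCl2/1 mM CaCl2 or 2 mM MnCl2/0.2 mM CaCl2. Soaked 4 h, plunge-frozen in liquid N2. Synchrotron diffraction data collected, then structure refinement.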

αIIbβ3_N305T = αIIbβ3_N305T (Homo sapiens, UniProt P05106+P08514, N331T); assay: MBC319.4 Fab LIBS epitope exposure on αIIbβ3_N305T transfectants; type: cell-based; conditions: αIIbβ3 N305T transfectants, inhibitors at 100x Kd
How it was run: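 αIIbβ3_N305T transfectants of α5/αV-knockout Expi293F cells, harvested 48 h post-transfection and EDTA-washed. Incubated with 20 nM Alexa647-labelled MBC319.4 Fab and test compound in L-15 with 0.1% BSA, equilibrated 2 h at 22°C. Fab binding read by flow cytometry without washing, as MFI.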

[3] = biological target: αIIbβ3 on washed human platelets (Homo sapiens, UniProt P05106+P08514); assay: Platelets LIBS exposure assay; type: cell-based
How it was run: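 Blood from drug-free healthy donors was taken into acid-citrate-dextrose. PRP was spun (140xg, 12 min), given PGE1 at 50 ng/ml, pelleted, washed in citrate-dextrose buffer pH 6.5 and resuspended in Tyrode's pH 7.4 with 1% BSA and 1 mM Ca²⁺/Mg²⁺. […] Read-out was unwashed flow cytometry MFI, over three days with two donors.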

[4] = test system: clot retraction in human PRP; assay: Clot retraction in platelet-rich plasma; type: cell-based; conditions: thrombin
How it was run: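 Citrated human PRP pre-incubated 20 min at RT with test compound or buffer (in Tyrode's buffer + 1% BSA) at several concentrations. Glass-tube clot retraction started with thrombin (7.5 U/ml stock) at 37°C and imaged every 15 min. Retraction = 1 − (clot area/whole reaction area). IC50 at 30 and 90 min from a three-parameter inhibitor-response fit. Three runs, PRP from three donors.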

αIIbβ3 on platelets = conditions: cited from earlier work; for LIBS epitopes on platelets in platelet-rich plasma: ref Baba et al., 2001, Murphy et al.
αIIbβ3 WT = αIIbβ3 WT (Homo sapiens, UniProt P05106+P08514); assay: MBC319.4 Fab LIBS epitope exposure on αIIbβ3 WT transfectants; type: cell-based; conditions: inhibitors at 100x Kd
How it was run: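 Cells transiently transfected with αIIbβ3 received valproic acid (3 mM final) and glucose (0.4%) at 24 h, and were washed at 48 h in EDTA-containing then plain L-15/0.1% BSA. Cells were incubated with 20 nM Alexa647-MBC319.4 Fab plus inhibitor (Kd from FITC-echistatin competition on WT transfectants) in L15/0.1% BSA, 22°C for 2 h. Read-out was unwashed flow cytometry.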

[5] = after activation with thrombin 0.5 U/ml

| Compound | effect on αIIbβ3 headpiece conformation in gel filtration (αIIbβ3 headpiece [1]) | effect on structure of closed αIIbβ3 headpiece in crystals (αIIbβ3 headpiece [2]; soaked in Mn2+) | LIBS epitope exposure (integrin extension) on washed platelets [3, 5] | inhibition of clot retraction [4] | effect on αIIbβ3 headpiece opening in gel filtration (αIIbβ3 headpiece [1]; 2 mM Mn2+/0.2 mM Ca2+) | effect on αIIbβ3 headpiece opening in gel filtration (αIIbβ3 headpiece [1]; 1 mM Mg2+/1 mM Ca2+) | effect on structure of closed αIIbβ3 headpiece in crystals (αIIbβ3 headpiece [2]; soaked in Mg2+) | LIBS epitope exposure (integrin extension) on washed platelets ([3]; absence of thrombin) | LIBS (MBC319.4) epitope exposure (αIIbβ3 WT) | also measured |
| --- | --- | --- | --- | --- | --- | --- | --- | --- | --- | --- |
| N=C(N)c1ccc(C2=NOC(CN3CCC(CC(=O)O)CC3)C2)cc1 (centres unmarked) [BMS4–2, 2-(1-((3-(4-carbamimidoylphenyl)-4,5-dihydroisoxazol-5-yl)methyl)piperidin-4-yl)acetic acid] | – | – | showing significant induction except for BMS4–2 (p=0.06) | effective | stabilized headpiece opening | – | – | – | – | Ser-123 sidechain oxygen - MIDAS Mn2+ ion distance (αIIbβ3 headpiece [2]; soaked in Mn2+): 3.7±0.1 Å; conformational state of headpiece molecules in the crystal lattice (αIIbβ3 headpiece [2]; soaked in Mn2+): state 2 |
| CCOC(=O)COC1CCN(C(=O)[C@H](C)NC(=O)c2ccc(C(=N)NO)cc2)CC1 [sibrafiban] | – | induced a 2 Å movement in the β1-α1 loop at the Cα atom of Ser-123 toward ligand | – | effective | induced headpiece opening as completely as tirofiban | did not cause headpiece opening | did not cause any conformational change | modestly but significantly induced integrin extension | – | LIBS epitopes on platelets in platelet-rich plasma (αIIbβ3 on platelets; 1998): not to induce LIBS epitopes |
| CN1Cc2cc(C(=O)N3CCC(C4CCNCC4)CC3)ccc2N[C@@H](CC(=O)O)C1=O [lotrafiban, (S)-2-(7-([4,4’-bipiperidine]-1-carbonyl)-4-methyl-3-oxo-2,3,4,5-tetrahydro-1H-benzo[e][1,4]diazepin-2-yl)acetic acid] | – | – | – | – | – | caused the headpiece to elute earlier in gel filtration | Ser-123 displaced water 1 to coordinate directly to the MIDAS metal ion | Stronger extension | strongly induced LIBS exposure | hydrodynamic radius of αIIbβ3 headpiece (αIIbβ3 headpiece [1]; 2 mM Mn2+/0.2 mM Ca2+): ~ 5.36 nm |
| N=C(N)c1ccc(-c2ccc(OC[C@@H]3C[C@@H](CC(=O)O)C(=O)N3)cc2)cc1 [fradafiban, 2-((3S,5S)-5-(((4’-carbamimidoyl-[1,1’-biphenyl]-4-yl)oxy)methyl)-2-oxopyrrolidin-3-yl)acetic acid] | – | induced a 2 Å movement in the β1-α1 loop at the Cα atom of Ser-123 toward ligand | – | – | induced headpiece opening as completely as tirofiban | did not cause headpiece opening | did not cause any conformational change | modestly but significantly induced integrin extension | – | – |
| [H]/N=C(/N)c1ccc(C(=O)N[C@@H](Cc2ccc(O)cc2)C(=O)N2CCC(OCC(=O)O)CC2)cc1 [lamifiban] | – | induced a 2 Å movement in the β1-α1 loop at the Cα atom of Ser-123 toward ligand | – | – | induced headpiece opening as completely as tirofiban | did not cause headpiece opening | did not cause any conformational change | modestly but significantly induced integrin extension | – | LIBS epitopes on platelets in platelet-rich plasma (αIIbβ3 on platelets; 1998): not to induce LIBS epitopes; exposure of LIBS epitopes on αIIbβ3 on platelets (αIIbβ3 on platelets; ref Murphy et al., 1998): did not induce exposure of LIBS epitopes |
| CN1CCN(C(=N)c2ccc(C3=NOC(CN4CCN(CC(=O)O)CC4)C3)cc2)CC1 (centres unmarked) [BMS4, 2-(4-((3-(4-(imino(4-methylpiperazin-1-yl)methyl)phenyl)-4,5-dihydroisoxazol-5-yl)methyl)piperazin-1-yl)acetic acid] | – | no structural perturbation | decreased | – | shifted the headpiece to a smaller hydrodynamic radius than the control | neither UR-2922 nor BMS4 increased the hydrodynamic radius | no structural perturbation | – | – | LIBS (MBC319.4) epitope exposure (αIIbβ3_N305T): significantly suppressed LIBS induction; LIBS on platelets (αIIbβ3 on platelets; Mg2+ ref Breth et al., 2005): not to induce LIBS |
| N=C(N)c1ccc(C2=NOC(CN3CCN(CC(=O)O)CC3)C2)cc1 (centres unmarked) [BMS4–1, 3-(4-((3-(4-carbamimidoylphenyl)-4,5-dihydroisoxazol-5-yl)methyl)piperazin-1-yl)acetic acid] | closure stabilizing | remained in the closed state | decreased | effective | – | – | – | – | – | LIBS (MBC319.4) epitope exposure (αIIbβ3_N305T): significantly suppressed LIBS induction |
| eptifibatide | – | – | – | – | – | – | Ser-123 displaced water 1 to coordinate directly to the MIDAS metal ion | Stronger extension | strongly induced LIBS exposure | – |
| fibrinogen γ C-terminal dodecapeptide: fibrinogen γ C-terminal dodecapeptide HHLGGAKQAGDV | – | – | – | – | – | – | – | – | Weaker but significant induction | – |
| (2S)-2-((butoxycarbonyl)amino)-3-(2-(3-(4-carbamimidoylphenyl)-4,5-dihydroisoxazol-5-yl)acetamido)propanoic acid [roxifiban] | – | Ser-123 displaced water 1 to coordinate directly to the MIDAS metal ion | – | effective | – | caused the headpiece to elute earlier in gel filtration | – | Stronger extension | Weaker but significant induction | hydrodynamic radius of αIIbβ3 headpiece (αIIbβ3 headpiece [1]; 2 mM Mn2+/0.2 mM Ca2+): ~ 5.36 nm |

Continued, in another order:

| effect on αIIbβ3 headpiece conformation in gel filtration (αIIbβ3 headpiece [1]) | Compound | effect on structure of closed αIIbβ3 headpiece in crystals (αIIbβ3 headpiece [2]; soaked in Mn2+) | LIBS epitope exposure (integrin extension) on washed platelets [3, 5] | inhibition of clot retraction [4] | effect on αIIbβ3 headpiece opening in gel filtration (αIIbβ3 headpiece [1]; 2 mM Mn2+/0.2 mM Ca2+) | effect on αIIbβ3 headpiece opening in gel filtration (αIIbβ3 headpiece [1]; 1 mM Mg2+/1 mM Ca2+) | effect on structure of closed αIIbβ3 headpiece in crystals (αIIbβ3 headpiece [2]; soaked in Mg2+) | LIBS epitope exposure (integrin extension) on washed platelets ([3]; absence of thrombin) | LIBS (MBC319.4) epitope exposure (αIIbβ3 WT) | also measured |
| --- | --- | --- | --- | --- | --- | --- | --- | --- | --- | --- |
| closure stabilizing | O=C(O)CN1CCN(CC2CC(C3CCNCC3)=NO2)CC1 (centres unmarked) [BMS4–3, 2-(4-((3-(piperidin-4-yl)-4,5-dihydroisoxazol-5-yl)methyl)piperazin-1-yl)acetic acid] | remained in the closed state | – | – | – | – | – | – | – | – |
| closing | Cl.Cl.Cl.N=C(N)c1ccc(N2CCN(C3CCN(CC(=O)O)CC3)CC2)cc1 [GR144053] | – | decreased | – | – | – | – | – | – | LIBS (MBC319.4) epitope exposure (αIIbβ3_N305T): significantly suppressed LIBS induction; conformational state of headpiece molecules in the crystal lattice (αIIbβ3 headpiece [2]; soaked in Mn2+): state 1 |
| does in both Mg^2+ and Mn^2+ | N=C(N)c1ccc(N2C[C@H](CN3CCN(CCC(=O)O)CC3)OC2=O)cc1 [gantofiban analog, (S)-3-(4-((3-(4-carbamimidoylphenyl)-2-oxooxazolidin-5-yl)methyl)piperazin-1-yl)propanoic acid] | induced movement of the β1-α1 loop and Ser-123 sidechain oxygen into the position of water 1 | – | – | – | – | – | – | – | – |
